Legend:
[1] = molecular target: T1, Alpha-1A adrenergic receptor (Homo sapiens, UniProt P35348); assay: Agonist potency at Alpha-1 adrenergic receptor assayed in rat-1 fibroblasts expressing human Alpha-1 adrenergic receptor; type: functional
T1 sequence (P35348 whole entry): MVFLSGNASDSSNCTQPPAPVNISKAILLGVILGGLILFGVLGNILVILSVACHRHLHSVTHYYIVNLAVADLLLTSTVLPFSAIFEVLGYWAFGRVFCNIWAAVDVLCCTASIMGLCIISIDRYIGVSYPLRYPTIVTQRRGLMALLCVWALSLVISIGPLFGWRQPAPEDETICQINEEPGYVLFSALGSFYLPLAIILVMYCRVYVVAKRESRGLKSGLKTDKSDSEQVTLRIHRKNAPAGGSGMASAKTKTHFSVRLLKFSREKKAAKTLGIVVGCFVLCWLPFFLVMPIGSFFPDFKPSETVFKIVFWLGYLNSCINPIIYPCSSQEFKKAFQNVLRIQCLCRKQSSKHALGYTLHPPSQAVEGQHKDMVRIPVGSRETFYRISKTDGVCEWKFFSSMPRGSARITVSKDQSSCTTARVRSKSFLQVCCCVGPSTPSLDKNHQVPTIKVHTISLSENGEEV
How it was run: (§1)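 Rat-1 fibroblasts expressing human α1a/α1b/α1d, grown in DMEM with 10% heat-inactivated FBS and 0.6 mg/mL G418, plated 6000 cells/well and cultured 48 h at 37 °C. Loaded 2 h at 37 °C with Calcium Green (4 μM), 0.2% pluronic acid and 2.5 mM probenecid in HEPES buffer pH 7.4. FLIPR read at room temperature: 10 s baseline, then 50 s after compound. 11-point curves as % of 40 μM phenylephrine response, top concentration typically 5 μM.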

[2] = molecular target: T2, Alpha-2A adrenergic receptor (Homo sapiens, UniProt P08913); assay: Agonist potency at Alpha-2A adrenergic receptor expressed in CHO cells; type: functional, cell-based
T2 sequence (P08913 whole entry): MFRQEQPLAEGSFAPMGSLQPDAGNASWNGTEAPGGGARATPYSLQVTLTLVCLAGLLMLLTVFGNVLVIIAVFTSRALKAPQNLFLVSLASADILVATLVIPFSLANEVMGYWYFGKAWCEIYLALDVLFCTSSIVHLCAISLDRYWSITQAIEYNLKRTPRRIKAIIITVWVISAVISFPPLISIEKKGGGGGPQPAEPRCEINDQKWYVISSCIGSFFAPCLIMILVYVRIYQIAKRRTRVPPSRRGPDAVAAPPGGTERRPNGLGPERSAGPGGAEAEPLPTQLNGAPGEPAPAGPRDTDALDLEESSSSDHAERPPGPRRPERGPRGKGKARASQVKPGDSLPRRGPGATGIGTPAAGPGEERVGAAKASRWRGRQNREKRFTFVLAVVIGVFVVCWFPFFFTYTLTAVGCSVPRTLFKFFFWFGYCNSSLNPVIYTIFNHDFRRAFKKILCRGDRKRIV

[3] = molecular target: T3, Alpha-2C adrenergic receptor (Homo sapiens, UniProt P18825); assay: Agonist potency at Alpha-2C adrenergic receptor expressed in CHO cells; type: functional, cell-based
T3 sequence (P18825 whole entry): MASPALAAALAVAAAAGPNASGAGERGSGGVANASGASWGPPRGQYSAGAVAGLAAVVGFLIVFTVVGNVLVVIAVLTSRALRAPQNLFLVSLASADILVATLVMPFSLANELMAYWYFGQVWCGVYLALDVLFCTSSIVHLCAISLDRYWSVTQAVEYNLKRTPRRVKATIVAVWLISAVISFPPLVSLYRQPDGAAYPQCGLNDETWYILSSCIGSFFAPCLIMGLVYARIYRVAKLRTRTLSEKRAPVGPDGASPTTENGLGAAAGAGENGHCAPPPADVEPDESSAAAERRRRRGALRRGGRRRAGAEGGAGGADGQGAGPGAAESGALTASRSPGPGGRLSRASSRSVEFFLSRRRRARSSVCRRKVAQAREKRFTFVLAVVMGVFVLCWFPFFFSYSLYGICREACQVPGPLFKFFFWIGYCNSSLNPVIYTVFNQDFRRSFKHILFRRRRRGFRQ

[4] = molecular target: T4, Alpha-1B adrenergic receptor (Homo sapiens) (UniProt P35368); assay: Efficacy as % of the maximal effect observed for nonselective agonist phenylephrine in rat-1 fibroblasts expressing human Alpha-1B adrenergic receptor; type: functional; how it was run: as §1
T4 sequence (whole entry): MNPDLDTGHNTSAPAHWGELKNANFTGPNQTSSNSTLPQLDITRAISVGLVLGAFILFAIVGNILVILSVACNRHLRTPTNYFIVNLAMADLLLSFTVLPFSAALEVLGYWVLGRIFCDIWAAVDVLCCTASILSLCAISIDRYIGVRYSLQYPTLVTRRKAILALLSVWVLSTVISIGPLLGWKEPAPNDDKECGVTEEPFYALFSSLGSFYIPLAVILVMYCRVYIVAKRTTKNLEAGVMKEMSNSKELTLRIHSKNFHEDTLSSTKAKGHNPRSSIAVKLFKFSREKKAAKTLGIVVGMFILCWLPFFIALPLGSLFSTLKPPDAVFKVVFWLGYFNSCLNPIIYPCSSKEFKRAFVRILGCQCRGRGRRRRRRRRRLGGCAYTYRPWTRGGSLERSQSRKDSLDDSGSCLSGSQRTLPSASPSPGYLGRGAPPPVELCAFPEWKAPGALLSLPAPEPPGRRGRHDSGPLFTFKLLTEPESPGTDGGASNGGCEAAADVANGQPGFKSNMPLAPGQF

[5] = molecular target: T5, Alpha-1D adrenergic receptor (Homo sapiens) (UniProt P25100); assay: Efficacy as percent maximal effect observed for nonselective agonist phenylephrine in rat-1 fibroblasts expressing human Alpha-1D adrenergic receptor; type: functional; how it was run: as §1
T5 sequence (whole entry): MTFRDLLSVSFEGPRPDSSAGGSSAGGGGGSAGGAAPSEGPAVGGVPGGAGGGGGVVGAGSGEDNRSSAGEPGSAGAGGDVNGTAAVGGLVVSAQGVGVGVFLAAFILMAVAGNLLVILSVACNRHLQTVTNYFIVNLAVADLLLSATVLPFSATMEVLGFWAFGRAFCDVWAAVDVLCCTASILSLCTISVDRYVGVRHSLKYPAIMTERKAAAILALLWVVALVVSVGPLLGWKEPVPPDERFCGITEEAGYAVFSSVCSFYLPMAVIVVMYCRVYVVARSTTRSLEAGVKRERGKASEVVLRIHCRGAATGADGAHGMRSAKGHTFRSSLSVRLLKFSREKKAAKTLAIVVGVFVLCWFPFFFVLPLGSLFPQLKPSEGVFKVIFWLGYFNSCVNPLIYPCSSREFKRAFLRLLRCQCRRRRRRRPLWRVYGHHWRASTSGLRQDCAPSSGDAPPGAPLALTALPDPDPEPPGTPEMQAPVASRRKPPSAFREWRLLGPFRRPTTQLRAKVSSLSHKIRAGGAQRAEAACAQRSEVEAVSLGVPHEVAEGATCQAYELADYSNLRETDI

Row | Compound | EC50 [1] | EC50 [2] | EC50 [3] | Max [4] | Max [5]
1 | CS(=O)(=O)c1cccc(F)c1NCC1=NCCN1 | 41.7 nM | – | – | – | –
2 | CS(=O)(=O)c1c(F)cccc1NCC1=NCCN1 | 24 nM | > 10000 nM | 501 nM | – | –
3 | CS(=O)(=O)c1cc(F)ccc1NCC1=NCCN1 | – | > 10000 nM | > 10000 nM | – | –
4 | CCSc1ccccc1NCC1=NCCN1 | 3.39 nM | 251 nM | – | 82% | 34%
5 | CSc1ccccc1NCC1=NCCN1 | – | – | 5.62 nM | – | 55%
6 | CC(C)Sc1ccccc1NCC1=NCCN1 | 5.01 nM | 417 nM | 28.2 nM | 29% | –
7 | CC(C)S(=O)(=O)c1ccccc1NCC1=NCCN1 | 1950 nM | > 10000 nM | > 10000 nM | – | –
8 | CS(=O)(=O)c1ccc(Cl)cc1NCC1=NCCN1 | 2.82 nM | – | – | 103% | –
9 | CSc1cc(F)ccc1NCC1=NCCN1 | 7.76 nM | – | – | 78% | 75%
10 | CSc1ccc(C(F)(F)F)cc1NCC1=NCCN1 | 10.5 nM | – | – | 114% | 58%
11 | CSc1ccc(F)cc1NCC1=NCCN1 | 2.29 nM | – | – | 92% | 107%
12 | CSc1ccc(C)cc1NCC1=NCCN1 | 0.11 nM | – | – | 96% | 107%
13 | CSc1ccc(Cl)cc1NCC1=NCCN1 | 0.437 nM | – | – | 103% | 106%
14 | CS(=O)(=O)c1cc(Cl)ccc1NCC1=NCCN1 | 513 nM | – | – | – | –
15 | COc1ccc(SC)c(NCC2=NCCN2)c1 | 1.58 nM | – | – | 92% | 91%
16 | C[S+]([O-])c1ccccc1NCC1=NCCN1 (centres undefined) | – | > 10000 nM | > 10000 nM | – | –
17 | CCS(=O)(=O)c1ccccc1NCC1=NCCN1 | 240 nM | > 10000 nM | 5010 nM | – | –
18 | CS(=O)(=O)c1ccc(F)cc1NCC1=NCCN1 | 16.6 nM | – | – | – | –
19 | CS(=O)(=O)c1ccc(C(F)(F)F)cc1NCC1=NCCN1 | 1100 nM | – | – | – | –
20 | CSc1c(F)cccc1NCC1=NCCN1 | 7.76 nM | 100 nM | 15.8 nM | 48% | 59%
21 | Cc1ccc(S(C)(=O)=O)c(NCC2=NCCN2)c1 | 1.95 nM | – | – | 91% | –

Source: ChEMBL document CHEMBL1135421, “2-(Anilinomethyl)imidazolines as alpha1 adrenergic receptor agonists: the discovery of alpha1a subtype selective 2'-alkylsulfonyl-substituted analogues” (J Med Chem, 2002)
